Measured values from different studies.
Each line is one published result; the experiments were not run side by side.
Matrix: plasma

CONC(=O)c1cccc2c1cc(C)n2-c1nc2c(c(NCc3ccccc3)n1)CCCN2  Cmax (male Sprague-Dawley rat; oral, 10 mg/kg, single dose): 23.4 ng/mL
CC(=O)O[C@@H]1CC[C@@]2(C)[C@@H](CC[C@]3(C)[C@@H]2C(=O)C=C2[C@@H]4[C@@H](C)[C@H](C)CC[C@]4(C)CC[C@]23C)[C@@]1(C)C(=O)O  Cmax (female Wistar rat; oral, 1 mg/kg, single dose): 3360 ng/mL
COc1cc(-c2cc(C(C)=O)n3ccccc23)c(OC)cc1Cn1ccnc1  Cmax (male Sprague-Dawley rat; intravenous, 5 mg/kg): 4120 ng/mL
O=C1CCC(N2Cc3cc(C4CCN(Cc5ccccc5)CC4)ccc3C2=O)C(=O)N1 (stereo not drawn)  Cmax (male Sprague-Dawley rat; oral, 3 mg/kg): 72.7 ng/mL
C[C@H]1Oc2cc(cnc2N)-c2c(nn(C)c2C#N)CN(C)C(=O)c2ccc(F)cc21  Cmax (male Sprague-Dawley rat; oral, 10 mg/kg, single dose): 468 ng/mL
C=CCn1c(=O)c2cnc(Nc3ccc(N4CCN(C)CC4)cc3)nc2n1-c1ccc2c(n1)[C@@](O)(CC)CC2  Cmax (rat; oral, 60 mg/kg): 4 µM
COc1cc(C2C3=C(COC3=O)N(CCO)c3cc4c(cc32)CCC4)cc(OC)c1OC (stereo not drawn)  Cmax (female Sprague-Dawley rat; intraperitoneal, 50 mg/kg): 915 ng/mL
CNC(=O)c1cc(Oc2ccc(NC(=O)Nc3ccc(Cl)c(C(F)(F)F)c3)cc2)ccn1  Cmax (male Sprague-Dawley rat; oral, 100 mg/kg, single dose): 956 ng/mL
CCCCC(=O)Nc1ccc(-c2ccc3ncn(CCC)c(=O)c3c2)cn1  Cmax (male rat; intravenous, 2.5 mg/kg): 3090 ng/mL
Cc1cc2c(C(N)=O)cccc2n1-c1nc2c(c(NCc3ccccc3)n1)CCCN2  Cmax (male Sprague-Dawley rat; intravenous, 1 mg/kg, single dose): 802 ng/mL
COc1nc(-c2cccc(-c3ccccc3)c2C)ccc1CNCCNC(=O)CCCCCCCCCCC(=O)N1CCN(CCNC(=O)c2cc3c(=O)n4cccc(C)c4nc3n(CCc3cccs3)c2=N)CC1  Cmax (male Sprague-Dawley rat; oral, 40 mg/kg): 20.2 ng/mL
C=CC(=O)N1CCC([C@@H]2CCNc3c(C(N)=O)c(-c4ccc(Oc5ccccc5)cc4)nn32)CC1  Cmax (Sprague-Dawley rat; oral, 16 mg/kg): 426 ng/mL
CCOc1c([C@H](C)n2nc(C)c3c(N)ncnc32)cc(Cl)c(F)c1[C@@H]1CNC(=O)C1  Cmax (male Sprague-Dawley rat; oral, 2 mg/kg, single dose): 666 ng/mL
COc1ccc(N(Cc2csc(-c3ccccc3)n2)C(=O)CCCCCC(=O)NO)cc1  Cmax (female Sprague-Dawley rat; oral, 30 mg/kg): 4.73 ng/mL
[2H]C([2H])([2H])NC(=O)c1cc(Oc2ccc(NC(=O)Nc3ccc(Cl)c(C(F)(F)F)c3)cc2)ccn1  Cmax (rat; oral, 40 mg/kg, single dose): 7420 ng/mL
